{"source": "ChEMBL document CHEMBL1131311", "about": "“Discovery of a novel, potent, and orally active nonpeptide antagonist of the human luteinizing hormone-releasing hormone (LHRH) receptor” (J Med Chem, 1998)", "molecular_target": "T1, Gonadotropin-releasing hormone receptor (Homo sapiens, UniProt P30968)", "T1 sequence (P30968 whole entry)": "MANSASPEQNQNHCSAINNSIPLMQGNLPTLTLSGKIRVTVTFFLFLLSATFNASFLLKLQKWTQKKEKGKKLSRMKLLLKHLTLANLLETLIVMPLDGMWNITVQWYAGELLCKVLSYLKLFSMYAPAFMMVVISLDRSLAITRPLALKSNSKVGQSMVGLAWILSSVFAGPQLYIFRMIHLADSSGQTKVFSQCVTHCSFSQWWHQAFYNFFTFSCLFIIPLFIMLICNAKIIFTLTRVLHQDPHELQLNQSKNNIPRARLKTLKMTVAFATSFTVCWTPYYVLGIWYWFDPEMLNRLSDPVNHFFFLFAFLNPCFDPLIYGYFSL", "test": "The Compound was tested for the concentration to inhibit 50% of [125 I ]leuprorelin binding to the cloned human Leutinizing releasing hormone receptor (LHRH) receptor.", "summary_of_the_method": "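Membranes from CHO cells stably expressing cloned human LHRH receptor (0.2 mg/mL) incubated with [125I]leuprorelin (0.15 nM) and graded compound in Tris/EDTA/BSA buffer with protease inhibitors, pH 7.5, 60 min at 25 °C. Filtration on PEI-coated glass fiber, gamma counting. Nonspecific binding with 1 µM unlabeled leuprorelin. IC50 from pseudo-Hill fit. Means of ≥3 determinations.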", "data": [{"smiles": "CCOC(=O)c1cn(Cc2c(F)cccc2F)c2sc(-c3ccc(N)cc3)c(CN(C)Cc3ccccc3)c2c1=O", "values": [{"measurement": "IC50", "result": 4, "unit": "nM"}]}]}
